Data set [1] addresses Mu-type opioid receptor (Rattus norvegicus, UniProt P33535). Put plainly: Displacement of [3H]-DAMGO from MOR in rat brain membranes incubated for 45 mins by liquid scintillation counting. It counts as cell membranes. In outline:
(§1)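 Rat brain membranes in 50 mM Tris-HCl pH 7.4, incubated 45 min at 35 °C. MOR: 0.4 mg/mL protein with 1 nM [3H]-DAMGO. DOR: 0.5 mg/mL protein with 2 nM [3H]-DPDPE. Filtered and counted by liquid scintillation. Ki from nonlinear regression of a logistic fit. Three experiments in duplicate.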

The target of data set [2] is Delta-type opioid receptor (Rattus norvegicus, UniProt P33533). Put plainly: Displacement of [3H]DPDPE from DOR in rat brain membranes incubated for 45 mins by liquid scintillation counting. It counts as cell membranes. In outline:
as §1

Data set [3] concerns the target Kappa-type opioid receptor (Cavia porcellus, UniProt P41144). Put plainly: Displacement of [3H]-U69,593 from KOR in guinea pig brain membranes incubated for 30 mins by liquid scintillation counting. It counts as cell membranes. In outline: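 Guinea pig brain membranes (0.5 mg/mL) incubated 30 min at 30 °C with 1 nM [3H]-(+)-U69,593. Filtered and counted by liquid scintillation. Ki from nonlinear regression of a logistic fit. Three experiments in duplicate.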

The species named for a further data set is Rattus norvegicus. Put plainly: Selectivity ratio of Ki for DOR in rat brain membranes to Ki for MOR in rat brain membranes. It counts as cell membranes. In outline: as §1
A short description of data set [4]: Selectivity ratio of Ki for KOR in guinea pig brain membranes to Ki for MOR in rat brain membranes. It counts as cell membranes.
In data set [5] the test system is Mus musculus. Nature of the data set: Antinociceptive activity in ip dosed Swiss CB1 mouse after 60 to 180 mins by radiant heat tail-flick method. It counts as functional, organism-based. In outline: (§2)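 Male Swiss CB1 mice (25-30 g), habituated the day before. Radiant heat tail-flick: infrared source aimed at the lower third of the tail at 25 ± 1 °C. Baseline 3-5 s, mean of three readings 5 min apart; 20 s cutoff. Compounds in saline with DMSO (5%), given i.p. Latencies read at 30-180 min. […] Groups of 6-8 mice.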

A short description of data set [6]: Toxicity in Swiss CB1 mouse assessed as locomotor activity at 0.5 to 5.0 mg/kg, ip after 30 to 180 mins. Conditions: in vivo. It counts as organism-based.
Data set [7] is described as follows: Toxicity in Swiss CB1 mouse assessed as sedation at 0.5 to 5.0 mg/kg, ip after 30 to 180 mins. It counts as organism-based. Conditions: in vivo.
Data set [8] relates to Mus musculus. Nature of the data set: Antinociceptive activity in ip dosed Swiss CB1 mouse after 30 to 180 mins by radiant heat tail-flick method. It counts as functional. In outline:
as §2

Data set [9] concerns the target T1, Delta-type opioid receptor (Homo sapiens, UniProt P41143). Put plainly: Agonist activity at Rluc-tagged DOR receptor (unknown origin) expressed in human […] cells co-expressing RGFP-fused to Gbeta1 assessed as increase in DOR/G beta1 protein interaction incubated for 5 mins in presence of coelenterazine by BRET assay. It counts as cell-based.
In data set [10] the target is T1, Delta-type opioid receptor. Put plainly: Agonist activity at Rluc-tagged DOR receptor (unknown origin) expressed in human […] cells co-expressing RGFP-fused to beta-arrestin-2 assessed as increase in DOR/beta-arrestin-2 protein interaction incubated for 5 mins in presence of coelenterazine by BRET assay. It counts as cell-based.
The target in data set [11] is T2, Mu-type opioid receptor (Homo sapiens, UniProt P35372). Put plainly: Potency index, ratio of test compounds EC50 to DADLE EC50 for agonist activity at Rluc-tagged MOR receptor (unknown origin) expressed in human […] cells co-expressing RGFP-fused to Gbeta1. It counts as cell-based. The method in brief:
(§3)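 Enriched plasma membranes (3 µg protein) from SH-SY5Y cells stably co-expressing MOR-RLuc and Gβ1-RGFP, in DPBS. Membranes prepared by Dounce homogenisation in sucrose buffer and differential centrifugation. Coelenterazine 5 µM final; ligands in PBS-BSA 0.01% incubated 5 min at room temperature. Read-out is BRET ratio (510/460 nm). […] At least 5 experiments in duplicate.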

For data set [12], the target named is T2, Mu-type opioid receptor. Put plainly: Potency index, ratio of test compounds EC50 to DADLE EC50 for agonist activity at Rluc-tagged MOR receptor (unknown origin) expressed in human […] cells co-expressing RGFP-fused to beta-arrestin-2. It counts as cell-based. In outline: (§4)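 Whole SH-SY5Y cells stably co-expressing MOR-RLuc and β-arrestin 2-RGFP, plated 24 h before at 100,000 cells/well, in PBS with 0.5 mM MgCl2 and 0.9 mM CaCl2. Coelenterazine 5 µM final, added 15 min before reading; ligands incubated 5 min at room temperature. Read-out is BRET ratio (510/460 nm).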

Data set [13] has as its target T2, Mu-type opioid receptor. Put plainly: Potency index, ratio of test compounds intrinsic activity to DADLE intrinsic activity for agonist activity at Rluc-tagged MOR receptor (unknown origin) expressed in human […] cells co-expressing RGFP-fused to Gbeta1. It counts as cell-based. The method in brief:
as §3

In data set [14] the target is T2, Mu-type opioid receptor. Put plainly: Potency index, ratio of test compounds intrinsic activity to DADLE intrinsic activity for agonist activity at Rluc-tagged MOR receptor (unknown origin) expressed in human […] cells co-expressing RGFP-fused to beta-arrestin-2. It counts as cell-based. In outline: as §4
Data set [15] deals with T2, Mu-type opioid receptor. Nature of the data set: Bias factor, change in deltalog(Tau/KA) for agonist activity at Rluc-tagged MOR receptor (unknown origin) expressed in human […] cells co-expressing RGFP-fused to Gbeta1 assessed as increase in MOR/G beta1 protein interaction incubated for 5 mins in presence of coelenterazine by BRET assay to deltalog(Tau/KA) for agonist activity at Rluc-tagged MOR receptor (unknown origin) expressed in human […] cells co-expressing RGFP-fused to MOR/beta-arrestin-2 assessed as increase in beta-arrestin-2 protein interaction incubated for 5 mins in presence of coelenterazine by BRET assay. It counts as cell-based.

Data set [16] has as its target T2, Mu-type opioid receptor. Put plainly: Potency index, ratio of test compounds pEC50 to DADLE pEC50 for agonist activity at Rluc-tagged MOR receptor (unknown origin) expressed in human […] cells co-expressing RGFP-fused to Gbeta1. It counts as cell-based.
The target of data set [17] is T2, Mu-type opioid receptor. Put plainly: Potency index, ratio of test compounds pEC50 to DADLE pEC50 for agonist activity at Rluc-tagged MOR receptor (unknown origin) expressed in human […] cells co-expressing RGFP-fused to beta-arrestin-2. It counts as cell-based.
The target of data set [18] is T2, Mu-type opioid receptor.
Data set [19] has as its target T2, Mu-type opioid receptor. This is another data set of the same source.
Another data set is filed under the species Homo sapiens. Put plainly: Selectivity ratio of agonist activity at Rluc-tagged MOR receptor (unknown origin) expressed in human SH-5YSY cells co-expressing RGFP-fused to Gbeta1 assessed as increase in MOR/G beta1 protein interaction incubated for 5 mins in presence of coelenterazine by BRET assay over Agonist activity at Rluc-tagged DOR receptor (unknown origin) expressed in human […] cells co-expressing RGFP-fused to Gbeta1 assessed as increase in DOR/G beta1 protein interaction incubated for 5 mins in presence of coelenterazine by BRET assay. It counts as cell-based.

Data set [20] is described as follows: Toxicity in Swiss CB1 mouse assessed as locomotor activity at 0.5 to 3.0 mg/kg, ip after 30 to 180 mins. It counts as organism-based. Conditions: in vivo.
Data set [21] can be described thus: Toxicity in Swiss CB1 mouse assessed as sedation at 0.5 to 3.0 mg/kg, ip after 30 to 180 mins. Conditions: in vivo. It counts as organism-based.

Structures are written as SMILES. Activity calls are given as the source filed them.

T1 sequence (P41143 whole entry, the tested form may be a part): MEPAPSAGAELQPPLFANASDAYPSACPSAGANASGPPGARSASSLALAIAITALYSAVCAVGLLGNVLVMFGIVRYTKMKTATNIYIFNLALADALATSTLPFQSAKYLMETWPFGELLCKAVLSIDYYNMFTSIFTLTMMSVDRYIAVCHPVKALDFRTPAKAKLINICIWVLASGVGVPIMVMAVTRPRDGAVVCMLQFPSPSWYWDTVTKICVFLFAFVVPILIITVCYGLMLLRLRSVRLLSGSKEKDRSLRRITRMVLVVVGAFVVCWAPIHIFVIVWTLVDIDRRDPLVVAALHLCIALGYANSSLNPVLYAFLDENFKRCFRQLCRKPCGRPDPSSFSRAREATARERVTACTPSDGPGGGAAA
T2 sequence (P35372 whole entry, the tested form may be a part): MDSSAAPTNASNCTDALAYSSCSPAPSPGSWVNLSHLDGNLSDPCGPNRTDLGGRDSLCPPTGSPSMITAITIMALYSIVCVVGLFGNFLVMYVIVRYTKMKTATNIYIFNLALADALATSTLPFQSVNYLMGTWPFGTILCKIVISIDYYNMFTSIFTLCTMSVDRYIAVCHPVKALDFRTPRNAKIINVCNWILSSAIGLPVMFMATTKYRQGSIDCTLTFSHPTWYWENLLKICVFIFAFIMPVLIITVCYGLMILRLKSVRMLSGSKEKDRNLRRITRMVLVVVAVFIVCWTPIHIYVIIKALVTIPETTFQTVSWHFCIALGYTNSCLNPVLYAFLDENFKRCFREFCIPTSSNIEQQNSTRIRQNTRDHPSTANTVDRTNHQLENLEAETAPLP
Sequence of Mu-type opioid receptor (Rattus norvegicus, UniProt P33535) (P33535 whole entry): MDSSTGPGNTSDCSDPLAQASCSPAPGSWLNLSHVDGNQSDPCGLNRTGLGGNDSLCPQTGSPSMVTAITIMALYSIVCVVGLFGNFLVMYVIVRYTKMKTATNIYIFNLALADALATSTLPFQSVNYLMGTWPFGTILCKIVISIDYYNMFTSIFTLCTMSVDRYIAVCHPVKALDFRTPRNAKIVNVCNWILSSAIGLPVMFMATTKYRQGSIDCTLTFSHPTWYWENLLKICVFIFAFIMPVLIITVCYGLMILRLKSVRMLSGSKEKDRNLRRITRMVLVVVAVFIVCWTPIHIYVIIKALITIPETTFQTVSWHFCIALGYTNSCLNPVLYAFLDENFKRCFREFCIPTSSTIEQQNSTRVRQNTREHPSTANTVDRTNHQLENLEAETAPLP
Sequence of Kappa-type opioid receptor (P41144 whole entry): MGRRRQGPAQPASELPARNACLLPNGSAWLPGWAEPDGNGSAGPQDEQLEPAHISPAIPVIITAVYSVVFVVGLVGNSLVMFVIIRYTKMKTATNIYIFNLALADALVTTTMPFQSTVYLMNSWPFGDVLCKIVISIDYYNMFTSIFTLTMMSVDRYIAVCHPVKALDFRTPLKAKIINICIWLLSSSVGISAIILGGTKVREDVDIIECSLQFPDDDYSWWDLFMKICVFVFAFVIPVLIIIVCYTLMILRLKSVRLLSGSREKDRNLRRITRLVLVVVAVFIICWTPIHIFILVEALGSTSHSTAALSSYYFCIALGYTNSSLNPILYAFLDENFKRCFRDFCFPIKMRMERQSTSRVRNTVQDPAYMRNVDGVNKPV
Sequence of Delta-type opioid receptor (Rattus norvegicus, UniProt P33533) (P33533 whole entry): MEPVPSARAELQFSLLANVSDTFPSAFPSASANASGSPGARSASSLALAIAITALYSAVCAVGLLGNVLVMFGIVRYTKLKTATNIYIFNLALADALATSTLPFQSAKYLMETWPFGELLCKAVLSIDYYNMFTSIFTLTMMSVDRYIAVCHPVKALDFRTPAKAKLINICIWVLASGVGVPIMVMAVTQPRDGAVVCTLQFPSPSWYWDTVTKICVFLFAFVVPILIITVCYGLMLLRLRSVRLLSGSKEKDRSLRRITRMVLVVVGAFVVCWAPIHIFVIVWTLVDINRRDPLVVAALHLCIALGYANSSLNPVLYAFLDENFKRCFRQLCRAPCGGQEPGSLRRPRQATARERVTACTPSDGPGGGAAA

For the compound `CO[C@@H](CN1CC[C@@]2(C)c3cc(O)ccc3C[C@@H]1[C@@H]2C)c1ccccc1`, the Ki was determined as 12.3 nM at Mu-type opioid receptor [1], 151 nM in [2] and 236 nM in data set [3]. Besides, the Ratio Ki in the data set listed under Rattus norvegicus was found to be 12.3; in data set [4], 19.2. Besides, the outcome in the data set with Mus musculus [5] was Active. For the same compound, the Activity entry in data set [6] and in [7] was “Non-Toxic” each time. Besides, the ED50 in the data set on Mus musculus [8] came to 1.8 mg/kg.
`COC(CN1CC[C@@]2(C)c3cc(O)ccc3C[C@@H]1[C@@H]2C)c1ccccc1` (some centres undefined): the EC50 in [9] was 95.5 nM; in [10], 2240 nM; on Mu-type opioid receptor [18], 12.6 nM; on Mu-type opioid receptor [19], 275 nM. In addition, the Ratio on Mu-type opioid receptor [11] stood at 0.1; at Mu-type opioid receptor [12], 0.2; at Mu-type opioid receptor [13], 0.92; at Mu-type opioid receptor [14], 0.71; at Mu-type opioid receptor [16], 10; on Mu-type opioid receptor [17] it was 5. Also, the fold change (FC) at Mu-type opioid receptor [15] came out at 0.57.
For `C[C@H]1[C@H]2Cc3ccc(O)cc3[C@]1(C)CCN2C[C@H](O)c1ccccc1`, the EC50 in data set [9] is 58.9 nM; at Mu-type opioid receptor [18], 22.4 nM. For the same compound, the Ratio was 0.19 on Mu-type opioid receptor [11], 0.82 on Mu-type opioid receptor [13] and 0.4 in the data set filed under Homo sapiens.
For the compound `C[C@H]1[C@H]2Cc3ccc(O)cc3[C@]1(C)CCN2C[C@@H](O)c1ccccc1`, the EC50 in [9] was 14.5 nM; at Mu-type opioid receptor [18], 6.61 nM. Also, the figures for the Ratio on Mu-type opioid receptor [11], at Mu-type opioid receptor [13] and in the data set listed under Homo sapiens were 0.06, 0.87 and 0.46, respectively.
`CO[C@H](CN1CC[C@@]2(C)c3cc(O)ccc3C[C@@H]1[C@@H]2C)c1ccccc1`: the Ki at Mu-type opioid receptor [1] is 0.5 nM; in data set [2], 2.59 nM; in [3] it was 26.5 nM. The Ratio Ki in the data set filed under Rattus norvegicus is 5.18; in data set [4] it was 53. The EC50 was 32.4 nM in data set [9], 1860 nM in data set [10], 4.68 nM at Mu-type opioid receptor [18] and 151 nM on Mu-type opioid receptor [19]. The Ratio on Mu-type opioid receptor [11] came out at 0.04; at Mu-type opioid receptor [12], 0.11; on Mu-type opioid receptor [13] it was 0.93; on Mu-type opioid receptor [14] it was 0.72; at Mu-type opioid receptor [16], 30; at Mu-type opioid receptor [17] it was 9. The fold change (FC) at Mu-type opioid receptor [15] was found to be 0.82. In addition, the Activity result in data set [20] and in data set [21] was “Non-Toxic” in each case. In the data set with Mus musculus [8], this compound yielded an ED50 of 0.6 mg/kg.
